In ChEMBL document CHEMBL1671748, “Subinhibitory concentrations of protein synthesis-inhibiting antibiotics promote increased expression of the agr virulence regulator and production of phenol-soluble modulin cytolysins in community-associated methicillin-resistant Staphylococcus aureus” (2010) one finds Activity and MIC data, which are given here for eleven compounds.

≈ marks a conversion by molar mass, not a printed value. Calls of active or inactive are those of the source.

The subject of test [1] is Staphylococcus aureus. Description: Decrease in delta toxin levels in Staphylococcus aureus Sanger 252 at subinhibitory concentrations after 24 hrs by RP-HPLC/ESI- MS. Type of test: functional, organism-based. A digest of the protocol: (§1)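 Antibiotic at a subinhibitory concentration was added at inoculation (1:100 from precultures) into 1 ml tryptic soy broth and shaken 24 h at 200 rpm. Peptides in culture filtrates were quantified by RP-HPLC/ESI-MS in triplicate. Each concentration started at 1/10 of the published MIC and was adjusted to give minimal growth effect, judged by OD600.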

In test [2] the test system is Staphylococcus aureus. Description: Decrease in delta toxin levels in Staphylococcus aureus USA300 at subinhibitory concentrations after 24 hrs by RP-HPLC/ESI- MS. Type of test: functional, organism-based. A digest of the protocol:
as §1

In test [3] the test system is Staphylococcus aureus. Description: Decrease in PSMbeta1 levels in Staphylococcus aureus Sanger 252 at subinhibitory concentrations after 24 hrs by RP-HPLC/ESI- MS. It counts as functional, organism-based. In a few lines:
(§2)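 Antibiotic was added at inoculation (1:100 from preculture) into tryptic soy broth, with an antibiotic-free control, and shaken at 200 rpm for 24 h. Sub-inhibitory levels started at 1/10 of published MICs and were adjusted to give minimal growth effect, with growth tracked by OD600. PSMs in culture filtrates were quantified in triplicate by RP-HPLC/ESI-MS and reported as mean ± SD.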

Test [4] deals with Staphylococcus aureus. Description: Decrease in PSMbeta1 levels in Staphylococcus aureus USA300 at subinhibitory concentration after 24 hrs by RP-HPLC/ESI-MS. Type of test: functional, organism-based. A digest of the protocol:
as §2

Test [5] deals with Staphylococcus aureus. Description: Antimicrobial activity against community-associated methicillin-resistant Staphylococcus aureus USA300. Type of test: functional.
For test [6], the system named is Staphylococcus aureus. Description: Antimicrobial activity against community-associated methicillin-resistant Staphylococcus aureus Sanger 252. Type of test: functional.
Test [7] deals with T1, Accessory gene regulator protein A (Staphylococcus aureus) (UniProt P0A0I7).
T1 sequence (whole entry): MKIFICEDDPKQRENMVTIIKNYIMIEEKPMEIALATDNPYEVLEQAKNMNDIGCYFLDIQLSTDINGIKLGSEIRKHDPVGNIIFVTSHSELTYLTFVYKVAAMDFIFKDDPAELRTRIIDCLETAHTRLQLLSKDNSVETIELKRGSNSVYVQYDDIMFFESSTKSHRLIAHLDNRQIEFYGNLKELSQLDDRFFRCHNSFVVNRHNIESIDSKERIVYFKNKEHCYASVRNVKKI
Description: Activity of Quorum sensing agr in community-associated methicillin-resistant Staphylococcus aureus USA300 assessed as PSMalpha expression after 8 hrs by qRT-PCR. In a few lines: (§3)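 LAC (USA300) was grown 8 h in shaken 125-ml flasks with antibiotic at a subinhibitory concentration. psmα and psmβ transcripts were quantified by qRT-PCR, with gyrB transcript as control, in parallel with RNAIII as the agr read-out. Run in triplicate; means ± SD.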
Background: Real-time PCR tracks product formation cycle by cycle.

Test [8] concerns the target T1, Accessory gene regulator protein A (Staphylococcus aureus). Description: Activity of Quorum sensing agr in community-associated methicillin-resistant Staphylococcus aureus USA300 assessed as PSMbeta expression after 8 hrs by qRT-PCR. A digest of the protocol: as §3
The subject of test [9] is Staphylococcus aureus. Description: Increase in PSMalpha levels in Staphylococcus aureus USA300 at subinhibitory concentrations after 24 hrs by RP-HPLC/ESI- MS. Type of test: functional, organism-based. A digest of the protocol: as §2
The subject of test [10] is Staphylococcus aureus. Description: Decrease in PSMalpha levels in Staphylococcus aureus USA300 at subinhibitory concentration after 24 hrs by RP-HPLC/ESI-MS. Type of test: functional, organism-based. A digest of the protocol: as §1
Test [11] deals with Staphylococcus aureus. Description: Decrease in PSMalpha levels in Staphylococcus aureus Sanger 252 at subinhibitory concentrations after 24 hrs by RP-HPLC/ESI- MS. Type of test: functional, organism-based. In a few lines: as §2
Test [12] relates to Staphylococcus aureus. Description: Increase in PSMalpha levels in Staphylococcus aureus Sanger 252 at subinhibitory concentrations after 24 hrs by RP-HPLC/ESI- MS. It counts as functional, organism-based. A digest of the protocol:
as §1

For the compound `CN[C@H](CC(C)C)C(=O)N[C@H]1C(=O)N[C@@H](CC(N)=O)C(=O)N[C@H]2C(=O)N[C@H]3C(=O)N[C@H](C(=O)N[C@H](C(=O)O)c4cc(O)cc(O)c4-c4cc3ccc4O)[C@H](O)c3ccc(c(Cl)c3)Oc3cc2cc(c3O[C@@H]2O[C@H](CO)[C@@H](O)[C@H](O)[C@H]2O[C@H]2C[C@](C)(N)[C@H](O)[C@H](C)O2)Oc2ccc(cc2Cl)[C@H]1O`, the result in the test with Staphylococcus aureus [1] and in the test with Staphylococcus aureus [2] was inactive. For the same compound, the outcome in the test on Staphylococcus aureus [3] and in the test with Staphylococcus aureus [4] was Active.

As usually defined, the MIC is the smallest concentration in the dilution series that meets the test's criterion for growth inhibition. Higher therefore signals weaker potency. Regarding `O=C(O)c1cn(C2CC2)c2cc(N3CCNCC3)c(F)cc2c1=O` [CIPROFLOXACIN], the MIC is 2 µg/mL (≈ 6.04 µM) with Staphylococcus aureus [5] and more than 16 µg/mL in the test with Staphylococcus aureus [6]. For the same compound, the result in the test with Staphylococcus aureus [1] and in the test on Staphylococcus aureus [2] was inactive. The outcome with Staphylococcus aureus [3] and in the test with Staphylococcus aureus [4] was Active.

For `CCC[C@@H]1C[C@@H](C(=O)N[C@@H]([C@H]2O[C@H](SC)[C@H](O)[C@@H](O)[C@H]2O)[C@H](C)Cl)N(C)C1` [CLINDAMYCIN], the outcome (in test [7]; in test [8]; in the test on Staphylococcus aureus [9]; in the test with Staphylococcus aureus [3]; with Staphylococcus aureus [4]) was Active. The results for the minimum inhibitory concentration (MIC) in the test with Staphylococcus aureus [5] and against Staphylococcus aureus [6] were 0.12 µg/mL (≈ 0.282 µM) and more than 4 µg/mL, respectively. In addition, the outcome in the test on Staphylococcus aureus [1] and in the test with Staphylococcus aureus [2] was inactive.

As for `CC[C@H]1OC(=O)[C@H](C)[C@@H](O[C@H]2C[C@@](C)(OC)[C@@H](O)[C@H](C)O2)[C@H](C)[C@@H](O[C@@H]2O[C@H](C)C[C@H](N(C)C)[C@H]2O)[C@](C)(O)C[C@@H](C)C(=O)[C@H](C)[C@@H](O)[C@]1(C)O` [ERYTHROMYCIN], the minimum inhibitory concentration (MIC) in the test on Staphylococcus aureus [5] and with Staphylococcus aureus [6] was more than 8 µg/mL throughout. Further, the outcome with Staphylococcus aureus [9], in the test with Staphylococcus aureus [3] and with Staphylococcus aureus [4] was Active. Moreover, the result with Staphylococcus aureus [1] and in the test with Staphylococcus aureus [2] was inactive.

In the case of `CC(=O)NC[C@H]1CN(c2ccc(N3CCOCC3)c(F)c2)C(=O)O1` [LINEZOLID], the MIC in the test on Staphylococcus aureus [6] came out at 1 µg/mL (≈ 2.96 µM). Moreover, the result in the test on Staphylococcus aureus [9], in the test on Staphylococcus aureus [3] and in the test on Staphylococcus aureus [4] was Active. The result in the test with Staphylococcus aureus [1] and in the test on Staphylococcus aureus [2] was inactive.

For the compound `C/C(=C\C(=O)OCCCCCCCCC(=O)O)C[C@@H]1OC[C@H](C[C@@H]2O[C@H]2[C@@H](C)[C@H](C)O)[C@@H](O)[C@H]1O` [MUPIROCIN], the minimal inhibitory concentration (MIC) against Staphylococcus aureus [5] came to 0.12 µg/mL (≈ 0.24 µM); against Staphylococcus aureus [6], 0.25 µg/mL (≈ 0.499 µM). The outcome with Staphylococcus aureus [10] and in the test on Staphylococcus aureus [2] was inactive. Moreover, the outcome in the test with Staphylococcus aureus [11], in the test on Staphylococcus aureus [1], in the test with Staphylococcus aureus [3] and in the test with Staphylococcus aureus [4] was Active.

Regarding `Cc1onc(-c2ccccc2)c1C(=O)N[C@@H]1C(=O)N2[C@@H]1SC(C)(C)[C@@H]2C(=O)O` [OXACILLIN], the outcome (in test [7]; in test [8]; with Staphylococcus aureus [12]; in the test on Staphylococcus aureus [1]) was inactive. Further, the MIC in the test on Staphylococcus aureus [5] and with Staphylococcus aureus [6] was more than 16 µg/mL each time. Further, the outcome in the test with Staphylococcus aureus [10], with Staphylococcus aureus [2], with Staphylococcus aureus [3] and in the test with Staphylococcus aureus [4] was Active.

For the compound `CO[C@H]1/C=C/O[C@@]2(C)Oc3c(C)c(O)c4c(O)c(c(/C=N/N5CCN(C)CC5)c(O)c4c3C2=O)NC(=O)/C(C)=C\C=C\[C@H](C)[C@H](O)[C@@H](C)[C@@H](O)[C@@H](C)[C@H](OC(C)=O)[C@@H]1C` [RIFAMPIN], the MIC against Staphylococcus aureus [5] and with Staphylococcus aureus [6] was 0.004 µg/mL (≈ 0.00486 µM) each time. In addition, the outcome in the test on Staphylococcus aureus [1] and in the test on Staphylococcus aureus [2] was inactive. Also, the result in the test with Staphylococcus aureus [3] and with Staphylococcus aureus [4] was Active.

For `Cc1cc(NS(=O)(=O)c2ccc(N)cc2)no1` [SULFAMETHOXAZOLE], the MIC with Staphylococcus aureus [5] and in the test with Staphylococcus aureus [6] was 4.75 µg/mL (≈ 18.8 µM) in each case.

`CN(C)[C@@H]1C(O)=C(C(N)=O)C(=O)[C@@]2(O)C(O)=C3C(=O)c4c(O)cccc4[C@@](C)(O)[C@H]3C[C@@H]12` [TETRACYCLINE]: the outcome (in test [7]; in test [8]; in the test on Staphylococcus aureus [9]; with Staphylococcus aureus [3]; with Staphylococcus aureus [4]) was Active. Further, the MIC in the test on Staphylococcus aureus [5] and against Staphylococcus aureus [6] was 1 µg/mL (≈ 2.25 µM) throughout. Also, the outcome with Staphylococcus aureus [1] and with Staphylococcus aureus [2] was inactive.

As to `COc1cc(Cc2cnc(N)nc2N)cc(OC)c1OC` [TRIMETHOPRIM], the minimum inhibitory concentration (MIC) in the test with Staphylococcus aureus [5] and against Staphylococcus aureus [6] was 0.25 µg/mL (≈ 0.861 µM) throughout.
